The species entered for one test is Mus musculus. In words: (§1) Compound was tested for sublethal concentrations in 3T3 mouse fibroblast lysis. The format is functional. In outline:
(§2)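 Mouse 3T3 fibroblast monolayers, 1 day old (about 1 × 10^4 cells/well), in MEM. Peptide applied as 2-fold serial dilutions in MEM, 30 min at 37 °C alongside untreated controls. Cells then stained with 0.2% trypan blue and viewed by light microscopy. Sublethal dose is the highest dilution in which only 1-10 adherent cells stay unstained.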

The species entered for the next test is Homo sapiens. Briefly: Compound was measured for sublethal concentrations (uM) in Human erythrocytes. The format is functional. In outline:
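Human erythrocytes (1 × 10^5 per well) incubated at 37 °C for 30 min with peptide. Peptide was dissolved in serum-free MEM and diluted 2-fold serially. Sublethal concentration is the highest dilution […]. A "greater than" entry means slight hemolysis at the highest concentration tested.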

The subject of another test is Escherichia coli. In words: Compound was evaluated for antibacterial activity against Escherichia coli. The format is functional. In outline:
(§3)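 Broth microdilution MIC against E. coli ATCC 25922, P. aeruginosa ATCC 27853, S. aureus ATCC 25723. Cultures grown to midlog phase in nutrient broth, standardized to 0.5 McFarland, diluted to 5 × 10^4 cells per well. Equal volume of peptide added, 1:2 serial dilutions giving 256-2 µg/mL in medium. MIC is the lowest concentration with no turbidity […]. Median of three to seven tests.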

The next test has as its system Staphylococcus aureus. Briefly: Compound was evaluated for antibacterial activity against Staphylococcus aureus. Format: functional. Summed up:
as §3

Another test has as its system Pseudomonas aeruginosa. In words: Compound was evaluated for antibacterial activity against Pseudomonas aeruginosa. The format is functional. Summed up: as §3
A further test has as its system NIH3T3. The test is described as §1. Format: functional, cell-based. In outline: as §2

In brackets after ≈: the same amount, converted by molar mass.

Turning to `CC(C)C[C@H](NC(=O)[C@H](CCCCN)NC(=O)[C@H](CCCCN)NC(=O)[C@H](C)NC(=O)[C@H](CC(C)C)NC(=O)[C@H](CCCCN)NC(=O)[C@H](C)NC(=O)[C@H](CC(C)C)NC(=O)[C@H](CCCCN)NC(=O)[C@H](CCCCN)NC(=O)[C@H](C)NC(=O)[C@H](CC(C)C)NC(=O)[C@H](CCCCN)NC(=O)[C@H](C)NC(=O)[C@H](CC(C)C)NC(=O)[C@H](CCCCN)NC(=O)[C@H](CCCCN)NC(=O)[C@H](C)NC(=O)[C@H](CC(C)C)NC(=O)[C@@H](N)CCCCN)C(=O)N[C@@H](C)C(=O)O`, the figures for the Concentration in the test filed under Mus musculus and in the test filed under Homo sapiens were 11 µM and greater than 250 µM, respectively. In addition, the MIC with Escherichia coli, against Staphylococcus aureus and against Pseudomonas aeruginosa was 4 µM (≈ 9.11 µg/mL) throughout.

As for `CC(C)C[C@H](NC(=O)[C@H](C)NC(=O)[C@H](CCCCN)NC(=O)[C@H](CC(C)C)NC(=O)[C@H](C)NC(=O)[C@H](CCCCN)NC(=O)[C@H](CCCCN)NC(=O)[C@H](CC(C)C)NC(=O)[C@H](C)NC(=O)[C@H](CCCCN)NC(=O)[C@H](CC(C)C)NC(=O)[C@H](C)NC(=O)[C@H](CCCCN)NC(=O)[C@H](CCCCN)NC(=O)[C@H](CC(C)C)NC(=O)[C@H](C)NC(=O)[C@H](CCCCN)NC(=O)[C@H](CC(C)C)NC(=O)[C@H](C)NC(=O)[C@@H](N)CCCCN)C(=O)N[C@@H](CCCCN)C(=O)O`, the Concentration with NIH3T3 worked out at 11 µM. Also, the MIC in the test with Escherichia coli was found to be 4 µM (≈ 9.11 µg/mL); in the test on Staphylococcus aureus it was 8 µM (≈ 18.2 µg/mL); in the test on Pseudomonas aeruginosa it was 4 µM (≈ 9.11 µg/mL).

Take `CC(C)C[C@H](NC(=O)[C@H](CCCCN)NC(=O)[C@H](C)NC(=O)[C@H](CC(C)C)NC(=O)[C@H](CCCCN)NC(=O)[C@H](CCCCN)NC(=O)[C@H](C)NC(=O)[C@H](CC(C)C)NC(=O)[C@H](CCCCN)NC(=O)[C@H](C)NC(=O)[C@H](CC(C)C)NC(=O)[C@H](CCCCN)NC(=O)[C@H](CCCCN)NC(=O)[C@H](C)NC(=O)[C@H](CC(C)C)NC(=O)[C@H](CCCCN)NC(=O)[C@H](C)NC(=O)[C@H](CC(C)C)NC(=O)[C@@H](N)CCCCN)C(=O)N[C@@H](C)C(=O)N[C@@H](CCCCN)C(=O)O`: the Concentration was 9 µM in the test filed under Mus musculus and greater than 520 µM in the test filed under Homo sapiens. Also, the minimum inhibitory concentration (MIC) with Escherichia coli, against Staphylococcus aureus and against Pseudomonas aeruginosa was 4 µM (≈ 9.11 µg/mL) each time.

Consider `CC(C)C[C@H](NC(=O)[C@H](CCCCN)NC(=O)[C@H](C)NC(=O)[C@H](CC(C)C)NC(=O)[C@H](CCCCN)NC(=O)[C@H](CCCCN)NC(=O)[C@H](C)NC(=O)[C@H](CC(C)C)NC(=O)[C@H](CCCCN)NC(=O)[C@H](C)NC(=O)[C@H](CC(C)C)NC(=O)[C@@H](N)CCCCN)C(=O)N[C@@H](C)C(=O)N[C@@H](CCCCN)C(=O)O`, for which the values for the Concentration in the test listed under Mus musculus and in the test listed under Homo sapiens were greater than 517 µM and greater than 750 µM, respectively. Further, the minimal inhibitory concentration (MIC) in the test on Escherichia coli, in the test on Staphylococcus aureus and in the test with Pseudomonas aeruginosa was 6 µM (≈ 9.14 µg/mL) throughout.

Turning to `CC[C@H](C)[C@H](NC(=O)CN)C(=O)NCC(=O)N[C@@H](C)C(=O)N[C@H](C(=O)N[C@@H](CC(C)C)C(=O)N[C@@H](CCCCN)C(=O)N[C@H](C(=O)N[C@@H](CC(C)C)C(=O)N[C@H](C(=O)N[C@H](C(=O)NCC(=O)N[C@@H](CC(C)C)C(=O)N1CCC[C@H]1C(=O)N[C@@H](C)C(=O)N[C@@H](CC(C)C)C(=O)N[C@H](C(=O)N[C@@H](CO)C(=O)N[C@@H](Cc1c[nH]c2ccccc12)C(=O)N[C@H](C(=O)N[C@@H](CCCCN)C(=O)N[C@@H](CCCNC(=N)N)C(=O)N[C@@H](CCCCN)C(=O)N[C@@H](CCCNC(=N)N)C(=O)N[C@@H](CCC(N)=O)C(=O)N[C@@H](CCC(N)=O)C(N)=O)[C@@H](C)CC)[C@@H](C)CC)[C@@H](C)O)[C@@H](C)O)C(C)C)C(C)C`, the Concentration in the test listed under Mus musculus and in the test filed under Homo sapiens was 1 µM in each case.

Turning to H-GIGKFLHSAKKFGKAFVGEIMNS-NH2, the figures for the Concentration in the test listed under Mus musculus and in the test filed under Homo sapiens were 60 µM and greater than 460 µM, respectively. For the same compound, the minimal inhibitory concentration (MIC) against Escherichia coli stood at 10 µM; against Staphylococcus aureus, 19 µM; in the test with Pseudomonas aeruginosa, 5 µM.

As for H-KAAKKAAKAAKKAA-OH, the Concentration in the test listed under Mus musculus is greater than 525 µM; in the test filed under Homo sapiens, greater than 670 µM. The MIC against Escherichia coli was 47 µM; in the test on Staphylococcus aureus, greater than 256 µM.

As for H-KAAKKAAKAAKKAAKAAKKAA-OH, the figures for the Concentration in the test filed under Mus musculus and in the test listed under Homo sapiens were greater than 440 µM and greater than 1630 µM, respectively. For the same compound, the minimum inhibitory concentration (MIC) in the test on Escherichia coli and in the test on Staphylococcus aureus was 8 µM throughout.

Consider H-KLAKKLA-OH, for which the MIC against Escherichia coli, in the test on Staphylococcus aureus and against Pseudomonas aeruginosa was greater than 100 µM in each case.

For H-KLAKKLAKLAKKLA-OH, the Concentration in the test filed under Mus musculus is greater than 272 µM; in the test filed under Homo sapiens it was greater than 750 µM. Besides, the minimum inhibitory concentration (MIC) was 6 µM against Escherichia coli, 6 µM against Staphylococcus aureus and 3 µM in the test with Pseudomonas aeruginosa.

Regarding H-KLAKLAK-OH, the MIC with Escherichia coli, in the test with Staphylococcus aureus and in the test with Pseudomonas aeruginosa was greater than 95 µM in each case.

In the test filed under Homo sapiens, H-KLGKKLGKLGKKLG-OH came in with a Concentration greater than 780 µM. Further, the MIC in the test on Escherichia coli and with Staphylococcus aureus was 22 µM in each case.

For the compound H-KLGKKLGKLGKKLGKLGKKLG-OH, the Concentration in the test listed under Mus musculus is greater than 393 µM; in the test listed under Homo sapiens, greater than 570 µM. The minimum inhibitory concentration (MIC) with Escherichia coli, in the test with Staphylococcus aureus and against Pseudomonas aeruginosa was 4 µM each time.

The MIC is the lowest concentration that inhibits growth of the organism.

These data come from ChEMBL document CHEMBL1129261, “De novo antimicrobial peptides with low mammalian cell toxicity” (1996).
